Assays:
[1] = biological target: T1, Nuclear receptor subfamily 1 group I member 3 (Mus musculus, UniProt O35627, H213A); assay: Enhancement of nuclear co-repressor receptor binding to mouse CAR H213A mutant […] at 10 uM by yeast two-hybrid assay; assay type: cell-based
Method in brief: (§1)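 Yeast two-hybrid: yeast expressing wild-type or mutant mouse CAR LBD plus SRC-1 or NCoR, selected on SD medium lacking Leu and Trp. Pooled colonies treated with DMSO or test chemical for 3.5 h. β-Galactosidase normalized to cell density. SRC-1 reference: wild-type + DMSO = 100. NCoR reference: 10 µM androstenol = 100. Mean ± SD, two independent determinations, each in triplicate.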

[2] = biological target: T2, Nuclear receptor subfamily 1 group I member 3 (Mus musculus, UniProt O35627, L353A); assay: Enhancement of nuclear co-repressor receptor binding to mouse CAR L353A mutant […] at 10 uM by yeast two-hybrid assay; assay type: cell-based; method in brief: as §1
T2 sequence (O35627 whole entry L353A): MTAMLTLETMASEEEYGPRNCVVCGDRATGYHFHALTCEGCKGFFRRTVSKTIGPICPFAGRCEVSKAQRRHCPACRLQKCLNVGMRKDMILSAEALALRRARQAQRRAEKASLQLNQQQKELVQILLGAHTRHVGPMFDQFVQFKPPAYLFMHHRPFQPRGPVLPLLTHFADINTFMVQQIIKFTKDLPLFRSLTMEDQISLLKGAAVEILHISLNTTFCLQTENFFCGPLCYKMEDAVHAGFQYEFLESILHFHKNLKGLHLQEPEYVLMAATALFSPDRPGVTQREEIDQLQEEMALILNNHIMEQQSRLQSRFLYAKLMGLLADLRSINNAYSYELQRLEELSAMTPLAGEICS

[3] = biological target: Nuclear receptor subfamily 1 group I member 3 (Mus musculus, UniProt O35627, Y336A); assay: Enhancement of steroid receptor coactivator 1 binding to mouse CAR Y336A mutant […] at 10 uM by yeast two-hybrid assay; assay type: cell-based; method in brief: as §1
Sequence of Nuclear receptor subfamily 1 group I member 3 (Mus musculus, UniProt O35627, Y336A) (O35627 whole entry Y336A): as the sequence (O35627 whole entry L353A) above, with Y336A, A353L counted along it

[4] = biological target: T1, Nuclear receptor subfamily 1 group I member 3; assay: Effect on nuclear co-repressor receptor binding to mouse CAR H213A mutant […] at 10 uM by yeast two-hybrid assay; assay type: cell-based; conditions: read-out: Activity; method in brief: as §1
[5] = biological target: Nuclear receptor subfamily 1 group I member 3 (Mus musculus, UniProt O35627, L253F); assay: Effect on steroid receptor coactivator 1 binding to mouse CAR L253F mutant […] at 1 uM by yeast two-hybrid assay; assay type: cell-based; conditions: read-out: Activity
Sequence of Nuclear receptor subfamily 1 group I member 3 (Mus musculus, UniProt O35627, L253F) (O35627 whole entry L253F, the tested form may be a part): as the sequence (O35627 whole entry L353A) above, with L253F, A353L counted along it
Method in brief: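 Yeast two-hybrid assay. Yeast co-expressing wild-type or mutant mouse CAR LBD and the SRC-1 partner were selected on SD plates lacking leucine and tryptophan. Random colonies were pooled and amplified, then treated with DMSO or test chemical for 3.5 h. β-galactosidase activity was normalized to cell density and set relative to wild-type mCAR + SRC-1 with DMSO (=100). Mean ± standard deviation of two determinations, each in triplicate.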

[6] = biological target: Nuclear receptor subfamily 1 group I member 3 (Mus musculus, UniProt O35627, L212A); assay: Effect on nuclear co-repressor receptor binding to mouse CAR L212A mutant […] at 1 uM by yeast two-hybrid assay; assay type: cell-based; conditions: read-out: Activity
Sequence of Nuclear receptor subfamily 1 group I member 3 (Mus musculus, UniProt O35627, L212A) (O35627 whole entry L212A, the tested form may be a part): as the sequence (O35627 whole entry L353A) above, with L212A, A353L counted along it
Method in brief: (§2)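 Yeast expressing wild-type or mutant mouse CAR LBD plus NCoR, selected on SD plates lacking leucine and tryptophan. Pooled colonies treated with DMSO or compound for 3.5 h. β-Galactosidase activity normalized to cell density. Reference is 10 µM androstenol (=100). Mean ± SD of two independent determinations, each in triplicate.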

[7] = biological target: T3, Nuclear receptor subfamily 1 group I member 3 (Mus musculus, UniProt O35627, T350A); assay: Decrease in mouse CAR T350A mutant activation expressed in HEK293 cells at 1 uM by mammalian one-hybrid assay; assay type: cell-based; conditions: read-out: Activity
T3 sequence (O35627 whole entry T350A, the tested form may be a part): as the sequence (O35627 whole entry L353A) above, with T350A, A353L counted along it
Method in brief: (§3)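 GAL4 DBD fused to mouse CAR LBD (residues 118-358), wild type or point mutant, cotransfected with UASx4-tk-luc reporter and pCMVβ into HEK293 cells. Cells cultured with DMSO (0.1% v/v) or compound (final 1, 2 or 10 µM). Lysed 24 h post-transfection. Luciferase normalized to β-galactosidase, expressed relative to empty GAL4 vector (=1.0). Mean ± SD, three independent experiments.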

[8] = biological target: Nuclear receptor subfamily 1 group I member 3 (Mus musculus, UniProt O35627, N175A); assay: Decrease in mouse CAR N175A mutant activation expressed in HEK293 cells at 1 uM by mammalian one-hybrid assay; assay type: cell-based; conditions: read-out: Activity; method in brief: as §3
Sequence of Nuclear receptor subfamily 1 group I member 3 (Mus musculus, UniProt O35627, N175A) (O35627 whole entry N175A): as the sequence (O35627 whole entry L353A) above, with N175A, A353L counted along it

[9] = biological target: Nuclear receptor subfamily 1 group I member 3 (Mus musculus, UniProt O35627, S251L); assay: Effect on nuclear co-repressor receptor binding to mouse CAR S251L mutant […] at 1 uM by yeast two-hybrid assay; assay type: cell-based; conditions: read-out: Activity; method in brief: as §2
Sequence of Nuclear receptor subfamily 1 group I member 3 (Mus musculus, UniProt O35627, S251L) (O35627 whole entry S251L): as the sequence (O35627 whole entry L353A) above, with S251L, A353L counted along it

[10] = biological target: T3, Nuclear receptor subfamily 1 group I member 3; assay: Decrease in steroid receptor coactivator 1 binding to mouse CAR T350A mutant […] at 1 uM by yeast two-hybrid assay; assay type: cell-based; conditions: read-out: Activity
Method in brief: as §2, with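 “SRC-1,” for “NCoR,”, “wild-type CAR + SRC-1 with DMSO” for “10 µM androstenol”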

[11] = biological target: T2, Nuclear receptor subfamily 1 group I member 3; assay: Decrease in steroid receptor coactivator 1 binding to mouse CAR L353A mutant […] at 1 uM by yeast two-hybrid assay; assay type: cell-based; conditions: read-out: Activity
Method in brief: as §2, with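 “SRC-1,” for “NCoR,”, “wild-type CAR + SRC-1 with DMSO” for “10 µM androstenol”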

[12] = biological target: T3, Nuclear receptor subfamily 1 group I member 3; assay: Activation of mouse CAR T350A mutant expressed in HEK293 cells at 10 uM by mammalian one-hybrid assay; assay type: cell-based; conditions: hek293, 10 µM; method in brief: as §3
[13] = biological target: T4, Nuclear receptor subfamily 1 group I member 3 (Mus musculus, UniProt O35627, I252L); conditions: HEK293, mouse
T4 sequence (O35627 whole entry I252L): as the sequence (O35627 whole entry L353A) above, with I252L, A353L counted along it

[14] = biological target: T4, Nuclear receptor subfamily 1 group I member 3; assay: Enhancement of steroid receptor coactivator 1 binding to mouse CAR I252L mutant […] at 2 uM by yeast two-hybrid assay; assay type: cell-based; method in brief: as §1

T1 sequence (O35627 whole entry H213A, the tested form may be a part): as the sequence (O35627 whole entry L353A) above, with H213A, A353L counted along it

COc1ccc(C(=O)CCCc2ccccc2)cc1
Activity [1]: >= 50%
Activity [2]: >= 50%

COc1ccccc1CC(CC(=O)Cc1ccccc1)OC (centres undefined)
Activity [3]: > 150%
activity at 10 µM [4]: < 50%

Clc1cnc(Oc2ccc(Oc3ncc(Cl)cc3Cl)cc2)c(Cl)c1
activity at 1 µM [5]: < 50%
activity at 1 µM [6]: < 50%
inhibition at 1 µM [7]: < 50%
inhibition at 1 µM [8]: < 50%
activity at 1 µM [9]: < 50%
inhibition at 1 µM [10]: ≥ 50%
inhibition at 1 µM [11]: ≥ 50%

C[C@]12CC[C@@H](O)C[C@@H]1CC[C@@H]1[C@@H]2CC[C@]2(C)C=CC[C@@H]12 [ANDROSTENOL]
Activity [12]: < 50%
activity at 10 µM [13]: < 50%

Clc1ccccc1C(c1ccccc1)(c1ccccc1)n1ccnc1 [CLOTRIMAZOLE]
Activity [14]: >= 50%
